From publication PMC10461461 (Protein Science : A Publication of the Protein Society, 2023)
Marks after values point to notes of the source that are not given here. Where no end group is shown, it is not given here.

How the values were obtained:
[1] = pH at which 50% of peptides are in the α-helical membrane inserted state; ref Vasquez-Montes et al. (2018); cited from earlier work
[2] = Solubility in aqueous buffer; type: physicochemical; settings: peptides solubilized to 20 μM in 5 mM sodium phosphate pH 8.0
[3] = system: HSC3 cells expressing PTPRJ ectopically; experiment: Cell viability assay; type: cell-based, human; settings: 72 h recovery, MTT, n = 9
Outline: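 HSC3 cells engineered to express wild-type PTPRJ, grown in high-glucose DMEM with 10% FBS at 37°C and 5% CO₂, seeded at 5000 cells/well overnight. Peptide in serum-free medium for 5 min at 37°C. Medium then acidified to target pH with citric acid-buffered medium (pH 2.0) for 10 min. Cells washed, then 72 h recovery in complete DMEM. MTT read-out, normalized to medium-only pH 7.4 cells. […]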

HSC3 cells = experiment: Lactate dehydrogenase release assay; type: cell-based, human; settings: 10 μM, 1 h, pH 7.4, 5.5 or 5.0, mean ± S.D., n = 3
[4] = Tryptophan fluorescence emission maximum; type: physicochemical; settings: POPC LUVs, pH 8.0 and pH 4.0, Trp fluorescence
[5] = system: EGFR phosphorylation (Tyr-1068 and Tyr-1173) in HSC3 cells expressing wild-type PTPRJ; settings: 10 μM, 1-h treatment; ref Bloch et al., 2019; cited from earlier work
[6] = system: HSC3 cells ectopically expressing PTPRJ; settings: 10 μM, 1-h treatment; ref Bloch et al., 2019; cited from earlier work
[7] = system: HSC3 cells ectopically expressing PTPRJ; experiment: Wound healing scratch assay; type: cell-based, human; settings: 10 μM, 10 min, n = 8-11
Outline: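 PTPRJ-expressing HSC3 monolayers, confluent at 24 h, serum-starved 2 h. Peptide added in serum-free medium at pH 7.4 (5 min, 37°C), then pH lowered with citrate-buffered medium (pH 2.0) to reach final concentration; 10 min exposure. Monolayer scratched, then complete medium with EGF 50 ng/mL, 37°C, 10 h. Closure taken as percent area change from start to end, normalized to cells treated at pH 7.4.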

[8] = system: EGFR phosphorylation (Tyr-1068 and Tyr-1173) in HSC3 cells expressing wild-type PTPRJ; experiment: EGFR Tyr phosphorylation level by immunoblotting; type: cell-based, human; settings: 10 μM, 10 min, indicated pHs (7.4, 5.5, 5.0), then EGF
Outline: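 HSC3 cells engineered to express wild-type PTPRJ, seeded and grown overnight, then serum-starved 2 h. Peptide in serum-free medium for 5 min at 37°C; medium acidified with citrate-buffered medium (pH 2.0) to reach final 10 μM; 10 min at 37°C; then EGF 10 ng/mL for 10 min. Lysates immunoblotted for pY1068, pY1173 and total EGFR; chemiluminescence; densitometric phospho/total ratio, mean values.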

AAEQNPIYWARYDWLFTTPLLLLDLALLVDADEGG [pHLIP(WT‐Ala)]
pK50 [1]: 6.1 ^b

DDTTLLLLSEIGAGMWVSLVELIADADEG [hybrid7]
solubility in aqueous buffer [2]: readily soluble in aqueous buffer | cell viability ([3]; pH 5.5, 10 μM, 10 min treatment): 20% | release of LDH (membrane integrity) (HSC3 cells): Neither hybrid7 nor low pH treatment causes a significant release of LDH

DDDDDDTTLLLLS DIGA IMWVSLVDLIADADEG [hybrid1]
partitioning into the lipid bilayer [4]: does not partition into the lipid bilayer

KKTTLLLL S SIG A IMW V SLVCLIAVKGSNKK [RJbinder]
decrease in phosphorylation at Tyr-1068 and Tyr-117 [5]: 20%–30% | decrease in cell migration [6]: 20%

AAEQNPIYWARYDWLFTTGLLLLDLALLVDADEGG [pHLIP(P20G)]
pK50 [1]: 7.2 ^b

DDTTLLLLSEIGLGMWVSLVELIADADEG [hybrid7‐control]
decrease / inhibition in cell migration (wound closure) ([7]; pH 5.0, EGF 50 ng/mL 10 h): 30% | effect on cell migration (wound closure) ([7]; pH 5.5, EGF 50 ng/mL 10 h): does not result in any effect | effect on cell viability ([3]; pH 7.4 or 5.5, 10 min treatment): had no effect at either high or acidic pH | change in EGFR phosphorylation level [8]: no changes in phosphorylation level
